Measured values gathered from unrelated publications.
Matrix: plasma

COc1ccc([C@@H]2CN(C(=O)[C@@H](O)CO)C[C@@]2(C)[C@@H](C)O)cc1OC1CN(c2ccc(C)cn2)C1  AUC(0-t) (human; oral, 1.5 mg, single dose, healthy volunteers): 467 ng·h/mL
CO[C@H]1CC[C@H](N2C(=O)CNc3ncc(-c4ccc(C(C)(C)O)nc4)nc32)CC1  AUC(0-t) (human; oral, 45 mg, patients): 1500 ng·h/mL
CCCCC1=NC2(CCCC2)C(=O)N1Cc1ccc(-c2ccccc2S(=O)(=O)Nc2noc(C)c2C)c(COCC)c1  AUC(0-t) (human; oral, 800 mg, single dose, fasted, healthy volunteers): 138000 ng·h/mL
CC(C)n1cc(C#N)c2cc(-n3cc(C(=O)O)cn3)ccc21  AUC(0-t) (human; oral, 50 mg, single dose, fasted, healthy volunteers): 6980 ng·h/mL
CC(C)(O)c1ccccc1-c1ccc2[nH]c(/C=C/c3ccc(C(F)(F)F)cc3)nc2c1  AUC(0-t) (male human; oral, 1 mg, single dose, fasted): 83 ng·h/mL
C[C@@]1(c2cc(NC(=O)c3ccc(C#N)cn3)ccc2F)C=CSC(N)=N1  AUC(0-t) (human; oral, 90 mg, single dose): 8800 ng·h/mL
COCCOc1cnc2ccn([C@H](C)c3nnc4c(F)cc(-c5cnn(C)c5)cn34)c(=O)c2c1  AUC(0-t) (human; oral, 100 mg, multiple doses, once daily, patients): 17300 ng·h/mL
CO[C@@H]1[C@H](OC(=O)N2CC(CCN3CCOCC3)C2)CC[C@]2(CO2)[C@H]1[C@@]1(C)O[C@@H]1CC=C(C)C  AUC(0-t) (human; subcutaneous, 0.2 mg, single dose, healthy volunteers): 0.24 ng·h/mL
C[C@@H](Nc1cc(F)cc(F)c1)c1cc(C(=O)N(C)C)cc2c(=O)cc(N3CCOCC3)oc12  AUC(0-t) (human; oral, 60 mg, single dose, patients): 1240 ng·h/mL
COc1cc(N2CCC(N3CCN(C)CC3)CC2)ccc1Nc1ncnc(Nc2ccccc2S(=O)(=O)C(C)C)n1  AUC(0-t) (human; oral, 75 mg, multiple doses, patients): 3810 ng·h/mL
Cc1nc(NC(=O)N2CCC[C@H]2C(N)=O)sc1-c1ccnc(C(C)(C)C(F)(F)F)c1  AUC(0-t) (human; oral, 180 mg, patients): 15500 ng·h/mL
FC(F)(F)c1ccc(CNc2ccc(Cc3c[nH]c4ncc(Cl)cc34)cn2)cn1  AUC(0-t) (human; oral, 1000 mg, multiple doses, patients): 14000 ng·h/mL
